# Screening results deposited in PubChem by The Scripps Research Institute Molecular Screening Center.
# The list is not random: actives were taken first. Their share in the collection is about 1.6%.
# MBD2 inh: inhibitors of MBD2 binding to methylated DNA, primary screen, biochemical, TR-FRET, DNA-binding domain, human. Methyl-CpG-binding domain protein 2 (Homo sapiens), Q9UBB5. MBD2 binding to methylated oligonucleotide. inhibition, % at 4.4 µM. 370,000 compounds, 0.31% hits. AID 686964, 2013; in the data active means inhibition above about 13%
# Target sequence (Q9UBB5 whole entry, looked up, the tested form may be a part): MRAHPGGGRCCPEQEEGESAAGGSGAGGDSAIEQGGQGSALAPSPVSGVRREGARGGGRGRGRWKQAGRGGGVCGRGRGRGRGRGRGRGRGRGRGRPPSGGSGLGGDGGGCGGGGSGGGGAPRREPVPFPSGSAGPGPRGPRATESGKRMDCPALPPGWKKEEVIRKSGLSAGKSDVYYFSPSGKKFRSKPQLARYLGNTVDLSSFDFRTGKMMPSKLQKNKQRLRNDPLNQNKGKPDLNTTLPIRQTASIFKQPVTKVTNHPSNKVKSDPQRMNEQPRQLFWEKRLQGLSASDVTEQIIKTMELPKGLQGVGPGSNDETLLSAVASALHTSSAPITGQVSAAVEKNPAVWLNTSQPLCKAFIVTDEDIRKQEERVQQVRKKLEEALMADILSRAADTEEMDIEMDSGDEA
# LEDGF integ inh: blockers of LEDGF/p75-dependent integrase strand transfer – biochemical, TR-FRET, high throughput, primary screen; TR-FRET IN-LEDGF/p75 DNA integration, Eu/Cy5; AID 743269, 2014; HIV-1 integrase (with human LEDGF/p75); 370,000 compounds, 0.64% hits; inhibition, % at 3.7 µM;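 active means inhibition above the screen-wide mean plus 3 SD, cut at about 13% in these data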;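 further: signal is the Cy5 over europium emission ratio at 671 and 618 nm; 0% = plate median of compound wells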
# TDP2 absorb: human TDP2 enzyme inhibitors, primary screen, biochemical, epi absorbance, recombinant enzyme; Tyrosyl-DNA phosphodiesterase 2 (Homo sapiens), O95551; T5PNP hydrolysis, p-nitrophenol absorbance 415 nm; inhibition, % at 12.8 µM; 370,000 compounds, 0.34% hits; AID 720702, 2013;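 active means inhibition above the mean of all tested compounds plus 3 SD, set per campaign, cut at about 25% in these data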;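 further: 0% = DMSO with enzyme and 100% = buffer with substrate but no TDP2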
#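 System: recombinant human TDP2 / Amount: 120 nM TDP2 per well / Also added: 5 mM T5PNP chromogenic substrate / Doses: 12.8 µM single point, 1% DMSO / Incubation: 2 h at 37 °C / Detection: p-Nitrophenol epi absorbance / Evaluation: % inhibition relative to enzyme-containing and enzyme-free wells / Repeats: singlicate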
# UHRF1 binding: UHRF1 methylated DNA binding inhibitors, primary screen, counter-screen for MBD2 inhibitor project, biochemical, TR-FRET, human UHRF1, single concentration; 370,000 compounds, 0.75% hits; UHRF1 binding to methylated oligo; inhibition, % at 4.4 µM; E3 ubiquitin-protein ligase UHRF1 (Homo sapiens), Q96T88; AID 687016, 2013; in the data active means inhibition above about 21%;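 further: UHRF1 SRA domain binding a hemimethylated CpG hairpin DNA probe; 0% = median of test compound wells and 100% = reference inhibitor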
# Numbers without * were called inactive; ! = a repeat was not active.
SMILES,MBD2 inh,LEDGF integ inh,TDP2 absorb,UHRF1 binding
N#Cc1cccc(NC(=O)COC(=O)c2ccccc2Sc2ccccc2C#N)c1,-4.0,2.0,-1.5,34.1*
CCOC(=O)c1c(NC(=O)C2c3ccccc3Oc3ccccc32)sc(C(N)=O)c1C,5.1,-0.1,2.3,22.3*
COc1cc(NC(=O)c2cc(C)on2)cc(C(=O)Nc2cccc(C(F)(F)F)c2)c1,-2.9,1.7,-1.2,92.8*!
CCOC(=O)C1CCN(S(=O)(=O)c2ccc3c(c2)CC(=O)N3C)CC1,-6.4,-1.6,25.0*,-6.2
O=C1NC(=S)S/C1=C\c1cc2ccccc2nc1N1CCCCC1,3.6,1.9,8.2,78.4*
C=CCN1C(=O)/C(=C\c2ccc(Cl)cc2)N=C1SCC(=O)NCCC,-1.8,-0.3,-3.1,-1.6
CC1=C(C(=O)N2CCOCC2)C(c2ccc(O)cc2)NC(=S)N1 (stereo not drawn),-4.3,-0.9,-19.6,0.8
CCc1cccc(Nc2cc(C)n(-c3cccc(CC)c3)c(=O)c2)c1,1.3,1.6,9.2,-0.8
CC(C)NC(=O)C1(C)Cc2c(-c3cccc(C(F)(F)F)c3)ccnc2O1 (stereo not drawn),-7.6,1.7,-12.8,37.6*
O=C(COC(=O)c1ccc[nH]c1=O)NC1CCCCCCC1,0.4,2.3,12.4,2.0
O=C(COc1ccccc1)Nc1ccc2[nH]c(=O)[nH]c2c1,5.5,1.2,9.4,2.7
O=S1(=O)CC2c3ccccc3CN2CN1CCc1ccccc1 (stereo not drawn),-0.1,-1.0,-7.2,-2.2
COc1cccc(NC(=O)C2CCCN2C(=O)Nc2cccc(F)c2)c1 (stereo not drawn),3.3,-1.1,11.9,63.3*
COC(=O)[C@]12C[C@H](CC(=O)N3CCN(C(=O)c4ccco4)CC3)C(=O)N(Cc3ccco3)C1=C[C@H](COCc1ccccc1)O[C@@H]2C,0.0,9.3,-4.5,-0.5
COc1ccc(NC(=S)N2CCC(C(=O)c3ccc(C)cc3)CC2)c(OC)c1,2.2,-7.7,1.2,25.5*
Cc1ccccc1NC(=O)N(C)[C@H]1C[C@H]2c3[nH]c4c(-c5ccccc5)cccc4c3CCN2C(=O)[C@H]1[C@H](C)O,2.0,2.9,-4.8,3.1
COc1ccc(C2=NOC(C(=O)Nc3c(C)n(C)n(-c4ccccc4)c3=O)C2)cc1 (stereo not drawn),4.2,-5.4,-7.4,4.7
CCN(CC)C(=O)CC[C@@H]1CC[C@]2(CCCN(Cc3ccccc3)C2)O1,7.7,-0.9,0.6,4.3
N=C1/C(=C\c2ccc(Br)o2)C(=O)N=C2SC(CC(=O)N3CCOCC3)=NN12,0.2,22.2*,5.1,17.5
N#CC1=C(N)OC2=C(C(=O)CCC2)C1c1ccccc1 (stereo not drawn),-0.7,1.7,14.9,3.1
O=C(CSc1nnc(-c2ccccc2)n1-c1ccc(Cl)cc1)Nc1ccc2cn[nH]c2c1,0.2,4.3,-4.7,2.4
CC(=O)O[C@@H]1CCC[C@@]2(C(=O)N(Cc3ccccc3)c3ccc(-c4c(C)noc4C)cc32)[C@H]1NC(=O)CCc1ccccc1,0.7,4.7,-0.7,8.2
O=C(Nc1cccc(Cl)c1)OC1CCC12CCC(c1ccccc1)CC2 (stereo not drawn),-6.9,3.6,4.7,-2.4
COC(=O)[C@]12C[C@H](CC(=O)NCC34CC5CC(CC(C5)C3)C4)C(=O)N(CCC3=CCCCC3)C1=C[C@H](C(C)C)O[C@@H]2C1CC1,1.2,6.8,-3.6,5.4
N#Cc1c(F)cccc1N1CCOCC1,-2.4,1.9,6.9,52.9*
SMILES,MBD2 inh,LEDGF integ inh,TDP2 absorb,UHRF1 binding
COC(=O)c1cnc(N)s1,5.1,2.5,6.8,23.4*
Cn1nc(-c2ccccc2)c(CN2CCN(c3ncccn3)CC2)c1Cl,7.0,7.1,12.4,33.5*
O=C(CSc1nnnn1C1CCCCC1)Nc1ccc(F)cc1,3.7,3.1,2.7,-0.2
CN1OC[C@@H]2CN(C(=O)CCc3ccccc3)[C@H](c3ccccc3Br)C[C@@H]21,-3.8,3.7,0.4,77.0*
COCCNC(=O)COC(=O)c1cccnc1SC,-1.1,2.2,-1.6,27.2*
Cc1c(N2C(=O)/C(=C/c3cccc4ccccc34)SC2=S)c(=O)n(-c2ccccc2)n1C,-1.6,2.6,-2.9,30.8*
COC(=O)CCC(=O)OC1(C)C(=O)C=C2C=C(C3CC3)N(C3CCCC3)C=C2C1=O (stereo not drawn),-2.6,10.7,24.1,2.8
CC(NS(=O)(=O)c1cn(C)c(=O)n(C)c1=O)c1ccccc1 (stereo not drawn),8.8,0.8,6.1,24.4*
CCc1sc(C(=O)NCCc2ccc(S(N)(=O)=O)cc2)cc1Br,4.8,2.9,-10.1,21.1*
Cc1ccc(C)c(N(CC(=O)N/N=C/c2ccc(-c3ccc([N+](=O)[O-])cc3)o2)S(=O)(=O)c2ccccc2)c1,-8.2,4.8,-15.5,-0.7
COc1ccc(CCNC(=O)CSc2cc(=O)[nH]c(N)n2)cc1OC,8.0,-0.8,-6.5,23.5*
CN(CC(=O)Nc1ccc(N2CCOCC2)cc1)C(=O)CCc1ccccc1Cl,3.3,0.2,-2.0,7.8
CCOC(=O)COc1c(C=O)cc(Br)cc1OC,1.3,0.2,5.9,28.4*
COc1cc(/C=C2/C(=O)N(c3ccc(C)c(C)c3)N=C2C)cc([N+](=O)[O-])c1O,-1.4,-2.9,19.0,-9.1
Cc1cc(NC(=O)c2ccco2)ncc1NC(=O)CCc1ccccc1,-2.6,-0.7,-12.1,-3.3
CCOc1ccccc1N(CC(=O)N(C)Cc1ccccc1)S(=O)(=O)c1ccccc1,7.3,4.3,7.5,22.6*
Nc1nc(N)c2cc(CNc3ccc(Cl)c(Cl)c3)ccc2n1,11.9,-2.2,-8.8,21.6*
CC(=O)NC1C(=O)N(CCN2CCOCC2)c2ccc(Cl)cc21 (stereo not drawn),1.7,16.2*,5.7,-1.6
COc1ccc(-c2cc3ccc(OCC(C)=O)cc3oc2=O)cc1OC,-7.7,-1.1,-16.0,-2.4
CC1=C(C(=O)OC(C)C)C(c2cccnc2)C2=C(CCCC2=O)N1 (stereo not drawn),-1.2,1.4,-3.8,90.8*
COc1ccc(N2CC(C)(C)[C@H](CC(=O)Nc3ccc(Br)cc3)C2=O)cc1,5.0,3.5,8.8,-1.2
COc1ccc(NC(=O)c2cccc(S(=O)(=O)N3CCN(c4ccccc4)CC3)c2)c(OC)c1,5.2,-1.4,4.0,21.7*
COC(=O)C1=C(C)NC(=S)NC1c1ccc(-c2ccccc2C(=O)OC)o1 (stereo not drawn),3.9,1.0,-4.1,21.9*
O=S(=O)(c1ccc2nc(N3CCN(c4ccccc4F)CC3)ccc2c1)N1CCCCC1,7.3,2.0,17.3,18.0
O=C(O)c1ccccc1NS(=O)(=O)c1ccc(NN=Cc2ccccc2F)c([N+](=O)[O-])c1,-8.5,-0.1,2.8,33.1*
COC(=O)CC1NCCc2cc(OC)c(OC)cc21 (stereo not drawn),0.4,-0.8,-14.8,33.5*
